The values below come from ChEMBL document CHEMBL1139081, “Rational design, synthesis, and structure-activity relationship of benzoxazolones: new potent mglu5 receptor antagonists based on the fenobam structure” (Bioorg Med Chem Lett, 2007).

Series [1] has as its target T1, Metabotropic glutamate receptor 5 (Homo sapiens, UniProt P41594). As to the kind of experiment: Binding affinity to mGluR5.
The target of series [2] is T1, Metabotropic glutamate receptor 5. In words: Antagonist activity at mGluR5 assessed as inhibition of Ca2+ […] by FLIPR. In kind it is functional.
A short description of series [3]: Clearance in rat. Format: ADME, organism-based. The settings on record: in vivo.
The nature of series [4]: Oral bioavailability in rat. Format: ADME, organism-based. The settings on record: in vivo.
Series [5] is described as follows: Volume of distribution in rat. Format: ADME, organism-based. The settings on record: in vivo.
Series [6] can be described thus: Half life in rat. Format: ADME, organism-based. The conditions noted are these: in vivo.
Series [7] is described as follows: Ratio of drug level in brain to plasma in rat after 3 hrs. In kind it is ADME. The settings on record: brain and plasma. An outline of the steps: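 Blood/brain partitioning checked 3 h after administration as brain-to-plasma concentration ratio; cerebrospinal fluid concentration also measured, expressed as percentage of plasma concentration.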
The species named for series [8] is Mus musculus. In words: Decrease in stress-induced hyperthermia in NMRI mouse. In kind it is functional. The settings on record: read-out: MED. The method in brief: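 Stress-induced hyperthermia model of anxiety in NMRI mice, read as change in temperature (DT). Oral dosing at 10 and 30 mg/kg, vehicle 0.3% Tween 80 in 0.9% NaCl, 60 min pre-treatment. Each group compared to vehicle by independent t-test.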

Structures are written as SMILES. pIC50, pKi: −log10 of the molar value.

T1 sequence (P41594 whole entry): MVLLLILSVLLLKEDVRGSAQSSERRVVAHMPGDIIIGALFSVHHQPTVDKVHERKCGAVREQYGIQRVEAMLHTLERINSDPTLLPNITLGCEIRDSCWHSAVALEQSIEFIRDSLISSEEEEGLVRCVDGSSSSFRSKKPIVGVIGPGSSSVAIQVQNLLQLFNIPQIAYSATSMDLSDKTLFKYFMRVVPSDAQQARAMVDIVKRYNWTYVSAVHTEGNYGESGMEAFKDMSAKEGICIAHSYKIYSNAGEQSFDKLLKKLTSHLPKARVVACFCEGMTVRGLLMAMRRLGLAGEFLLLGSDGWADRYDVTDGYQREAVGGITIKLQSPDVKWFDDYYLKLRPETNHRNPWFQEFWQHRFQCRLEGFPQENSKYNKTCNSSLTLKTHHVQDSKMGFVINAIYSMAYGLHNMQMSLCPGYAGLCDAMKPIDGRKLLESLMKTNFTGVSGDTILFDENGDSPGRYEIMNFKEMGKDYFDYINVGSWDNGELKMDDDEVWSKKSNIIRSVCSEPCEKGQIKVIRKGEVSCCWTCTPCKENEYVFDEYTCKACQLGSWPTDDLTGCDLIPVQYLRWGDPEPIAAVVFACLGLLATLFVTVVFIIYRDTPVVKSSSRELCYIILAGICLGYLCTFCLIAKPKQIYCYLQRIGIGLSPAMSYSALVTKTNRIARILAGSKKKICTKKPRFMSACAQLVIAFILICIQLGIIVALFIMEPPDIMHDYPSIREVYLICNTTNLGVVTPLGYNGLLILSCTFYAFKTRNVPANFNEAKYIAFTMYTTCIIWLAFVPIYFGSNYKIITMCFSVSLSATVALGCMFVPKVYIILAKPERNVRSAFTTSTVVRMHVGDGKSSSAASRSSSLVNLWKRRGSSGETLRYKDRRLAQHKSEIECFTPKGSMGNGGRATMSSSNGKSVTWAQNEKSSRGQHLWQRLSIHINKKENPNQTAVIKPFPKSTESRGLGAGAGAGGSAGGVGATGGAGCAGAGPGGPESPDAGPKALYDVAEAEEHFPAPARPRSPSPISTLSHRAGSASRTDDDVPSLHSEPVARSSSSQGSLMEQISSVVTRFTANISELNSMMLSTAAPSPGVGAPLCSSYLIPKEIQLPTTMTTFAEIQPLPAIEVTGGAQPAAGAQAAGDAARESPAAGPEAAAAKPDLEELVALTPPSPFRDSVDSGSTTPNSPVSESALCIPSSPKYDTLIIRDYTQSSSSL

Consider `O=C(Nc1cccc(Cl)c1)c1cccc2nc[nH]c12`, for which the pKi in series [1] was less than 5.00.

With `Cc1nccc(NC(=O)c2cccc3oc(=O)[nH]c23)n1`, the pKi in series [1] was 5.71.

As for `O=C(Nc1cccc(Br)c1)c1cccc2oc(=O)[nH]c12`, in series [1], the negative logarithm of the Ki (pKi) is 7.25. In addition, in series [2], the pIC50 is 7.03.

Compound `COc1cccc(NC(=O)c2cccc3oc(=O)[nH]c23)c1` gave a pKi in series [1] of 5.41.

Regarding `Cc1cccc(NC(=O)c2cccc3oc(=O)[nH]c23)n1`, in series [1], the pKi is 7.02. For the same compound, the pIC50 in series [2] is 7.22. Also, the clearance in series [3] stood at 8.2 mL/min/kg. Moreover, in series [4], the bioavailability came to 64%. Also, the Vd in series [5] amounted to 0.18 L/kg. The half-life in series [6] is 13.2 min. Further, in series [7], the Kp at 3 h stood at 0.06. Further, the minimal effective dose in series [8] worked out at 10 mg/kg.

Take `O=C(Nc1cccc(C(F)(F)F)c1)c1cccc2oc(=O)[nH]c12`: the pKi in series [1] was 6.31.

In series [1], `O=C(Nc1ccccc1Cl)c1cccc2oc(=O)[nH]c12` had a pKi of less than 5.00.

Turning to `O=C(Nc1cccc(Cl)c1)c1cccc2oc(=O)[nH]c12`, in series [1], the pKi was 7.17. Further, in series [2], the negative logarithm of the IC50 (pIC50) is 6.71.

`O=C(Nc1cccc(Cl)c1)c1cccc2cc[nH]c12` gave a pKi in series [1] of 5.41.

As for `O=C(Nc1ccccc1)c1cccc2oc(=O)[nH]c12`, the pKi in series [1] is 5.66.

In the case of `CC(=O)Nc1ccccc1C(=O)Nc1cccc(Cl)c1`, the pKi in series [1] was less than 5.00.

In series [1], `O=C(Nc1cccc(Cl)c1)c1cccc2nn[nH]c12` showed a pKi of less than 5.00.

For `O=C1Cc2cccc(C(=O)Nc3cccc(Cl)c3)c2N1`, the pKi in series [1] is 6.40.

For the compound `N#Cc1cccc(NC(=O)c2cccc3oc(=O)[nH]c23)c1`, the pKi in series [1] is 6.49.

For `O=C(Nc1cccc(Cl)c1)c1cccc2[nH]c(=O)[nH]c12`, the pKi in series [1] is 5.41. Against the preceding compound, the pKi is 1.08 log units lower.

In series [1], `Cc1cc(NC(=O)c2cccc3oc(=O)[nH]c23)ccn1` had a pKi of 5.51. This pKi and that of the compound before are within 0.2 log units of each other.

As to `O=C(Nc1ccc(Cl)cc1)c1cccc2oc(=O)[nH]c12`, the negative-log Ki (pKi) in series [1] is 5.42.

For the compound `Cn1c(=O)[nH]c2c(C(=O)Nc3cccc(Cl)c3)cccc21`, in series [1], the pKi is less than 5.00.

In turn, `Cc1nc(NC(=O)c2cccc3oc(=O)[nH]c23)cs1` had a pKi in series [1] of 6.60.

In the case of `O=C1COc2cccc(C(=O)Nc3cccc(Cl)c3)c2N1`, the pKi in series [1] is 5.54.

`Cc1cccc(NC(=O)c2cccc3oc(=O)[nH]c23)c1`: in series [1], the pKi is 6.96. Further, the pIC50 in series [2] is 6.98.

`O=C(Nc1cccc(Cl)c1)c1cccc2[nH]c(=O)oc12` gave a pKi in series [1] of less than 5.00.

Regarding `O=C(Nc1ccccn1)c1cccc2oc(=O)[nH]c12`, the pKi in series [1] is 6.60.

`O=C(Nc1cc(Cl)cc(Cl)c1)c1cccc2oc(=O)[nH]c12` had a pKi in series [1] of less than 5.00.

For orientation: pKi means the negative decadic logarithm of the Ki, by convention in mol/L. A lower pKi goes with a high Ki. The term pIC50 denotes −log10 of the IC50, conventionally taken in molar units. As usually defined, the clearance is a measure of how efficiently the substance is removed, as volume per time. Higher therefore signals a high capacity for elimination. For orientation: bioavailability means dose-corrected exposure relative to a reference, in per cent. Read a high bioavailability as much systemic uptake. A word on the Vd: it is a proportionality between amount in the body and measured concentration, not a real space. High values mean wide distribution into tissue, low ones little distribution into tissue. The term half-life denotes how long it takes for the measured level to halve. A lower half-life goes with rapid decline. What is called Kp is the ratio of the level in a tissue or fluid to that in plasma or blood.
